The results in this text go back to ChEMBL document CHEMBL5620424, “Design, synthesis and evaluation of novel 2-phenyl-3-(1H-pyrazol-4-yl)pyridine positive allosteric modulators for the M4 mAChR” (Eur J Med Chem, 2023).

Structures are written as SMILES. Active and inactive are the calls of the source. The calls are words filed in the database; no cut-off is given here.

A short description of series [1]: Ratio of drug concentration in brain to plasma of naive C57BL/6J mouse at 10 mg/kg, ip. The class given is ADME, organism-based. Particulars: read-out: BPR. The method in brief:
(§1)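 Male C57Bl/6J mice, naïve, 10–12 weeks old, dosed i.p. at 10 mg/kg in 10% DMSO, 1.1% Tween 80, 21.8 mM Tris. Blood by cardiac puncture under anaesthesia at 20 or 90 min (n = 2–3 per time point). Brain concentration corrected for compound in brain vasculature. Mean nM ± SEM reported; Kp = Cbrain/Cplasma, reported as a range.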

Series [2] concerns the target T1, Muscarinic acetylcholine receptor M4 (Homo sapiens) (UniProt P08173).
T1 sequence (whole entry): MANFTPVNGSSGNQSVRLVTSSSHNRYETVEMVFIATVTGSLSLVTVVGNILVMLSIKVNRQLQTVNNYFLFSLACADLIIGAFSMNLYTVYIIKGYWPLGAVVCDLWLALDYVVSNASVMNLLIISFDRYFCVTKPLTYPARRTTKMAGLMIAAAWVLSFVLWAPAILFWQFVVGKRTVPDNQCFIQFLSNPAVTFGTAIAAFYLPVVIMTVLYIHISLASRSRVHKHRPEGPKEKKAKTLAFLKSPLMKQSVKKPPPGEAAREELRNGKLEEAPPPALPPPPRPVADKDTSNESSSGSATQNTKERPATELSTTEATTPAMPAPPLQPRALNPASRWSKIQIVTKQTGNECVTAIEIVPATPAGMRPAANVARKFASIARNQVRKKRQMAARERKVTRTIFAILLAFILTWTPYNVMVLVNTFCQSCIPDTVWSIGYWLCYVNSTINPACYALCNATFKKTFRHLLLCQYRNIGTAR
As to the kind of experiment: Positive allosteric modulation at human M4 mAChR expressed in Flp-In-CHO cells co-expressing CAMYEL biosensor assessed as change in ACh-mediated response incubated for 5 mins by BRET assay. The format is cell-based. The note with it: filed as positive allosteric modulator. The method in brief: (§2)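 FlpInCHO cells stably expressing human M4 mAChR, transiently transfected with CAMYEL cAMP BRET biosensor (60 ng/well, PEI), assayed 48 h later in HBSS pH 7.4. Full ACh concentration-response curve alone or with modulator at 1 or 10 μM, co-added with coelenterazine h (5 μM), 5 min, 37 °C. Three-parameter logistic fit; ACh curve values subtracted from ACh+modulator values. Δbaseline and ΔEmax given as % of maximal ACh response without modulator. 4 experiments in duplicate, SEM pooled.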
For orientation: BRET reads energy transfer from a luciferase to a nearby fluorophore.

Series [3] is described as follows: Drug concentration in plasma of naive C57BL/6J mouse at 10 mg/kg, ip measured after 90 mins. The class given is ADME, organism-based. The method in brief: as §1
Series [4] can be described thus: Drug concentration in brain of naive C57BL/6J mouse at 10 mg/kg, ip measured after 90 mins. The format is ADME, organism-based. The note with it: read-out: Ct. The method, boiled down:
as §1

The target in series [5] is T1, Muscarinic acetylcholine receptor M4 (Homo sapiens). Description: Positive allosteric modulation at human M4 mAChR expressed in Flp-In-CHO cells assessed as increase in ERK1/2 phosphorylation at 10 uM incubated for 5 mins […]. The format is cell-based. Particulars: filed as positive allosteric modulator. The method, boiled down: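 FlpInCHO cells stably expressing human M1–M5 mAChRs, serum-deprived in HBSS 4 h at 37 °C, then ACh (10 nM–10 μM) with or without modulator at 10 μM for 5 min at 37 °C. Cells lysed and frozen overnight. pERK1/2 measured by AlphaScreen SureFire Ultra, as % of response to 10% FBS.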

Series [6] is described as follows: Drug concentration in brain of naive C57BL/6J mouse at 10 mg/kg, ip measured after 20 to 30 mins. The format is ADME, organism-based. The note with it: in vivo, time 20-30 min, read-out: Ct. The method in brief:
as §1

Series [7] deals with T1, Muscarinic acetylcholine receptor M4 (Homo sapiens). Description: Positive allosteric modulation at human M4 mAChR expressed in Flp-In-CHO cells co-expressing CAMYEL biosensor assessed as efficacy of ACh-mediated cAMP signalling (log tau B) incubated for 5 mins by BRET assay. The class given is functional, cell-based. The note with it: filed as positive allosteric modulator. The method in brief:
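CAMYEL-transfected FlpInCHO-hM4 cells (48 h post-transfection) given ACh and modulator concentration ranges in full interaction design, 5 min at 37 °C; BRET read with coelenterazine h. Fit to complete operational model of allosterism and agonism with ACh KA and modulator KB fixed from binding assays. Gives log τB and log αβ. 4–5 experiments in duplicate.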

Series [8] shares this target. Description: Positive allosteric modulation at Rluc-tagged human M4 mAChR expressed in Flp-In-CHO cells co-expressing eYFP-tagged beta-arrestin 2 assessed as efficacy of ACh-mediated beta-arrestin 2 recruitment (log tau B) incubated for 5 mins by luminometry. The class given is cell-based. The note with it: filed as positive allosteric modulator. The method in brief: (§3)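 FlpInCHO cells co-transfected with human M4-Rluc8 (20 ng/well) and β-arrestin-2-eYFP (80 ng/well) using PEI, assayed after 48 h. Coelenterazine h (5 μM) preincubated 5 min, then ACh plus modulator ranges for 5 min at 37 °C; BRET at 475/535 nm. Fit to simplified operational model with slope 1 and KB fixed from binding. 4–5 experiments in duplicate.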
(In general: Activated receptors often draw arrestin, which recruitment assays turn into a signal.)

For series [9] the target is unchanged. As to the kind of experiment: […] human M4 mAChR expressed in Flp-In-CHO cells co-expressing CAMYEL biosensor assessed as change in baseline response at 10 uM incubated for 5 mins by BRET assay relative to control. The format is cell-based. The method in brief:
as §2

In series [10] the target is T2, Muscarinic acetylcholine receptor M1 (Homo sapiens) (UniProt P11229).
T2 sequence (whole entry): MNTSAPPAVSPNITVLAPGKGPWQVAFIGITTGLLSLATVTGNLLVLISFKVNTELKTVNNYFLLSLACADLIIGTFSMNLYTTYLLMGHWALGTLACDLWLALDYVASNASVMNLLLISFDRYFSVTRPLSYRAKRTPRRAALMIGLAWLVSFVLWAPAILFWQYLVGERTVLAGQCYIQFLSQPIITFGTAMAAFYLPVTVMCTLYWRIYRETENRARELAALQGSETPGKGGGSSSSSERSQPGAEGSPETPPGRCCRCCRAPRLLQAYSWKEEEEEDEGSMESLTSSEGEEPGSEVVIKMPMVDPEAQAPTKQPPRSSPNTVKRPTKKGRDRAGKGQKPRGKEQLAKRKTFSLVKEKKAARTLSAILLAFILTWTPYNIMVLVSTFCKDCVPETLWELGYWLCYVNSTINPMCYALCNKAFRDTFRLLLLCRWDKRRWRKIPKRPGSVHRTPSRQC
Description: Positive allosteric modulation at human M1 mAChR expressed in Flp-In-CHO cells at 10 uM incubated for 5 mins by AlphaScreen SureFire Ultra pERK1/2 assay. (In general: In Alpha technology, singlet oxygen from a donor bead excites a nearby acceptor bead.)

Series [11] concerns the target T1, Muscarinic acetylcholine receptor M4 (Homo sapiens). As to the kind of experiment: Displacement of 3[H]-NMS from human M4 mAChR expressed in Flp-In-CHO cells assessed as binding constant incubated for 6 hrs by microbeta2 plate reader assay. The class given is cell-based. The note with it: filed as positive allosteric modulator. The method, boiled down: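 Intact FlpInCHO-hM4 cells, 20,000/well grown overnight, in HBSS pH 7.4 with [3H]-NMS 0.5 nM, ACh (0.01 μM–10 mM) and modulator (0.1–10 μM), shaken 6 h at room temperature. Washed with ice-cold 0.9% NaCl, then scintillation counting. Nonspecific binding defined with 10 μM atropine. pKB and log α(ACh) from global fit to allosteric ternary complex model, with log α′(NMS) fixed at –3 under strong negative cooperativity. 4–5 experiments in duplicate.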

Series [12] shares this target. As to the kind of experiment: Positive allosteric modulation at Rluc-tagged human M4 mAChR expressed in Flp-In-CHO cells co-expressing eYFP-tagged beta-arrestin 2 assessed as ACh-mediated beta-arrestin 2 recruitment co-operativity (log alpha beta) incubated for 5 mins by luminometry. The class given is cell-based. The note with it: filed as positive allosteric modulator. The method in brief:
as §3

The mark [13] stands for this setting: filed as positive allosteric modulator.

As a reminder, the pKb is the negative decadic logarithm of the Kb, by convention in mol/L. Consider `Cc1ccc(-c2cnn(CC3CCCC3)c2)c(-c2ccc(F)c(F)c2)n1`, for which the Kp in [1] came to 1.6. Moreover, in series [2], the deltapEC50 was determined as 0.76. Moreover, the concentration at 1.5 h in series [3] was 159 nM; in series [4], 255 nM. Further, the outcome in series [5] was Active. Also, in series [6], the concentration came out at 2140 nM. In addition, the log(activity) was -0.07 in series [7], 0.31 in [8] and 1.55 in series [12]. For the same compound, the Activity in series [9] (setting [13]) is 51.4%. For the same compound, the result in series [10] was inactive. Moreover, in [11], the pKb worked out at 4.53.

Regarding `Cc1ccc(-c2cnn(CC3CCCC3)c2)c(-c2ccc3c(c2)C(=O)N(C)C3)n1`, the Kp in series [1] is 0.1. For the same compound, the deltapEC50 in series [2] came out at 1.48. Moreover, the concentration at 1.5 h in [3] amounted to 14 nM; in series [4], 9 nM. In series [5], the outcome was Active. Besides, the concentration in series [6] came to 481 nM. Moreover, the values for the log(activity) in series [7], in series [8] and in [12] were -0.45, 0.99 and 1.94, respectively. In addition, the Activity in [9] (setting [13]) stood at 103%. Also, in [10], the outcome was inactive. For the same compound, the pKb in series [11] came to 6.22.

As to `Cc1ccc(-c2cnn(CC3CCCC3)c2)c(-c2ccc(N)c([N+](=O)[O-])c2)n1`, the Kp in series [1] is 0.3. The deltapEC50 in [2] was 1.27. Moreover, the concentration at 1.5 h came to 657 nM in series [3] and 373 nM in [4]. Moreover, the result in [5] was Active. For the same compound, the concentration in series [6] came to 982 nM. Also, the log(activity) in [7] is -1.29; in series [8], 0.39; in series [12] it was 1.18. Moreover, the Activity in [9] was 8.48%. The outcome in [10] was inactive. Further, the pKb in series [11] turned out to be 4.75.
